Measurements as given in ChEMBL document CHEMBL1806376, “Synthesis and biological properties of macrolactam analogs of the natural product macrolide (-)-A26771B” (2011).
In brackets after ≈: the same amount, converted by molar mass.

Assays:
Type in all cases: functional
[1] = system: Enterococcus faecalis; assay: Antibacterial activity against Enterococcus faecalis ATCC 29212 by broth microdilution method
Procedure, shortened: (§1)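 MIC values determined by broth microdilution following the CLSI method.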

[2] = system: Enterococcus faecium; assay: Antibacterial activity against Enterococcus faecium 1 by broth microdilution method; procedure, shortened: as §1
[3] = system: Haemophilus influenzae; assay: Antibacterial activity against Haemophilus influenzae ATCC 31517 by broth microdilution method; procedure, shortened: as §1
[4] = system: Haemophilus influenzae; assay: Antibacterial activity against efflux knock-out Haemophilus influenzae LS2 by broth microdilution method; procedure, shortened: as §1
[5] = system: Pseudomonas aeruginosa; assay: Antibacterial activity against Pseudomonas aeruginosa ATCC 27853 by broth dilution method; procedure, shortened: as §1
[6] = system: Staphylococcus aureus; assay: Antibacterial activity against Staphylococcus aureus ATCC 13709 by broth microdilution method; procedure, shortened: as §1
[7] = system: Staphylococcus aureus; assay: Antibacterial activity against methicillin-resistant Staphylococcus aureus Sa2 by broth microdilution method
Procedure, shortened: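 Broth microdilution run according to the CLSI method.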

[8] = system: Staphylococcus aureus; assay: Antibacterial activity against Staphylococcus aureus ATCC 25923 by broth microdilution method; procedure, shortened: as §1
[9] = system: Staphylococcus aureus; assay: Antibacterial activity against Staphylococcus aureus ATCC 25923 by broth microdilution method in presence of 10% human serum
Procedure, shortened: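 MIC determined by broth microdilution per the CLSI method, with 10% human serum added to the medium.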

[10] = system: Staphylococcus aureus; assay: Antibacterial activity against Staphylococcus aureus oxford by broth microdilution method; procedure, shortened: as §1
[11] = system: Streptococcus pneumoniae; assay: Antibacterial activity against Streptococcus pneumoniae ATCC 49619 by broth microdilution method; procedure, shortened: as §1
[12] = system: Streptococcus pneumoniae; assay: Antibacterial activity against Streptococcus pneumoniae Pen9 IV381-221 by broth microdilution method; procedure, shortened: as §1
[13] = system: Escherichia coli; assay: Antibacterial activity against Escherichia coli ATCC 25922 by broth microdilution method; procedure, shortened: as §1
[14] = Enterococcus faecium, 1, read-out: MIC
[15] = Haemophilus influenzae, ATCC 31517, read-out: MIC
[16] = Haemophilus influenzae, LS2, read-out: MIC
[17] = Staphylococcus aureus, ATCC 13709, read-out: MIC
[18] = Staphylococcus aureus, Sa2, read-out: MIC
[19] = Staphylococcus aureus, ATCC 25923, read-out: MIC
[20] = Staphylococcus aureus, oxford, read-out: MIC
[21] = Streptococcus pneumoniae, ATCC 49619, read-out: MIC
[22] = Streptococcus pneumoniae, Pen9 IV381-221, read-out: MIC
[23] = Enterococcus faecalis, ATCC 29212, read-out: MIC

`CO[C@H]1CCCCCCCCC[C@@H](C)OC(=O)C2OC2C1=O` (single isomer, unassigned; diastereomer 1) was tested, and the MIC [1] was 64 µg/mL (≈ 205 µM), the MIC [2, 14] was 32 µg/mL (≈ 102 µM) and the MIC [3, 15] was greater than 64 µg/mL. For the same compound, the MIC [4, 16] was greater than 64 µg/mL, the MIC [5] was greater than 64 µg/mL and the MIC [6, 17] was 32 µg/mL (≈ 102 µM). For the same compound, the MIC [7, 18] was greater than 64 µg/mL, the MIC [8, 19] was 64 µg/mL (≈ 205 µM) and the MIC [9, 19] was greater than 64 µg/mL. It also gave an MIC [10, 20] of 64 µg/mL (≈ 205 µM), an MIC [11, 21] of 64 µg/mL (≈ 205 µM) and an MIC [12, 22] of 64 µg/mL (≈ 205 µM).
`C[C@@H]1CCCCCCCCC[C@H](OC(=O)CCC(=O)OC(C)(C)C)C(=O)/C=C/C(=O)O1` was tested, and the MIC [13] was greater than 32 µg/mL, the MIC [1, 23] was 2 µg/mL (≈ 4.56 µM) and the MIC [3, 15] was greater than 32 µg/mL. It also gave an MIC [4, 16] of 8 µg/mL (≈ 18.2 µM), an MIC [5] greater than 32 µg/mL and an MIC [6, 17] of 2 µg/mL (≈ 4.56 µM). It also gave an MIC [7, 18] of 0.5 µg/mL (≈ 1.14 µM), an MIC [8, 19] of 8 µg/mL (≈ 18.2 µM) and an MIC [9, 19] greater than 32 µg/mL. It also gave an MIC [10, 20] of 2 µg/mL (≈ 4.56 µM), an MIC [11, 21] of 2 µg/mL (≈ 4.56 µM) and an MIC [12, 22] of 1 µg/mL (≈ 2.28 µM).
For `COC1CCCCCCCCC[C@@H](C)NC(=O)/C=C/C1=O` (single isomer, unassigned; diastereomer 2), the MIC [1, 23] was 2 µg/mL (≈ 6.77 µM), the MIC [2, 14] was 0.5 µg/mL (≈ 1.69 µM) and the MIC [3] was 2 µg/mL (≈ 6.77 µM). For the same compound, the MIC [4] was 0.25 µg/mL (≈ 0.846 µM), the MIC [6] was 0.5 µg/mL (≈ 1.69 µM) and the MIC [7] was 0.5 µg/mL (≈ 1.69 µM). It also gave an MIC [8] of 1 µg/mL (≈ 3.38 µM), an MIC [9] of 8 µg/mL and an MIC [10] of 0.5 µg/mL (≈ 1.69 µM). For the same compound, the MIC [11] was 2 µg/mL (≈ 6.77 µM) and the MIC [12] was 8 µg/mL (≈ 27.1 µM).
Compound `CO[C@H]1CCCCCCCCC[C@@H](C)OC(=O)C2OC2C1=O` (stereo in doubt; 16b) has an MIC [13] greater than 64 µg/mL, an MIC [1, 23] greater than 64 µg/mL and an MIC [2] greater than 64 µg/mL. For the same compound, the MIC [6] was greater than 64 µg/mL, the MIC [8] was greater than 64 µg/mL and the MIC [10] was greater than 64 µg/mL. For the same compound, the MIC [11] was greater than 64 µg/mL and the MIC [12] was greater than 64 µg/mL.
Work on `C[C@@H]1CCCCCCCCC[C@H](OC(=O)CCC(=O)OC(C)(C)C)C(=O)c2[nH]ncc2C(=O)O1` yielded an MIC [13] greater than 64 µg/mL, an MIC [1, 23] greater than 64 µg/mL and an MIC [2, 14] greater than 64 µg/mL. It also gave an MIC [3, 15] greater than 64 µg/mL, an MIC [4, 16] of 8 µg/mL (≈ 16.7 µM) and an MIC [5] greater than 64 µg/mL. For the same compound, the MIC [6, 17] was greater than 64 µg/mL, the MIC [7, 18] was greater than 64 µg/mL and the MIC [8, 19] was greater than 64 µg/mL. For the same compound, the MIC [9, 19] was greater than 64 µg/mL, the MIC [10, 20] was greater than 64 µg/mL and the MIC [11, 21] was greater than 64 µg/mL. For the same compound, the MIC [12, 22] was 32 µg/mL (≈ 66.9 µM).
In the case of `C[C@@H]1CCCCCCCCC[C@H](OC(=O)CCC(=O)OC(C)(C)C)C(=O)CC(N2CCN(C)CC2)C(=O)O1` (some centres not stated), the MIC [13] is reported as greater than 32 µg/mL, the MIC [1, 23] is reported as 4 µg/mL (≈ 7.42 µM) and the MIC [2, 14] is reported as 4 µg/mL (≈ 7.42 µM). For the same compound, the MIC [3, 15] was greater than 32 µg/mL, the MIC [5] was greater than 32 µg/mL and the MIC [6, 17] was 2 µg/mL (≈ 3.71 µM). For the same compound, the MIC [7, 18] was 2 µg/mL (≈ 3.71 µM), the MIC [8, 19] was 4 µg/mL (≈ 7.42 µM) and the MIC [9, 19] was greater than 32 µg/mL. It also gave an MIC [10, 20] of 2 µg/mL (≈ 3.71 µM), an MIC [11, 21] of 4 µg/mL (≈ 7.42 µM) and an MIC [12, 22] of 2 µg/mL (≈ 3.71 µM).
Work on `CO[C@H]1CCCCCCCCC[C@@H](C)OC(=O)CCC1=O` yielded an MIC [13] greater than 64 µg/mL, an MIC [1, 23] greater than 64 µg/mL and an MIC [2, 14] greater than 64 µg/mL. The MIC [3, 15] was greater than 64 µg/mL, the MIC [4, 16] was 64 µg/mL (≈ 214 µM) and the MIC [5] was greater than 64 µg/mL. It also gave an MIC [6, 17] greater than 64 µg/mL, an MIC [7, 18] greater than 64 µg/mL and an MIC [8, 19] greater than 64 µg/mL. It also gave an MIC [9, 19] greater than 64 µg/mL, an MIC [10, 20] greater than 64 µg/mL and an MIC [11, 21] greater than 64 µg/mL. For the same compound, the MIC [12, 22] was greater than 64 µg/mL.
Work on `CO[C@H]1CCCCCCCCC[C@@H](C)OC(=O)/C=C/C1=O` yielded an MIC [13] greater than 64 µg/mL, an MIC [1, 23] of 2 µg/mL (≈ 6.75 µM) and an MIC [2, 14] of 2 µg/mL (≈ 6.75 µM). For the same compound, the MIC [3, 15] was 32 µg/mL (≈ 108 µM), the MIC [4, 16] was 4 µg/mL (≈ 13.5 µM) and the MIC [5] was greater than 64 µg/mL. It also gave an MIC [6, 17] of 1 µg/mL (≈ 3.37 µM), an MIC [7, 18] of 0.5 µg/mL (≈ 1.69 µM) and an MIC [8, 19] of 1 µg/mL (≈ 3.37 µM). It also gave an MIC [9, 19] of 16 µg/mL, an MIC [10, 20] of 1 µg/mL (≈ 3.37 µM) and an MIC [11, 21] of 2 µg/mL (≈ 6.75 µM). The MIC [12, 22] was 2 µg/mL (≈ 6.75 µM).
With `C[C@@H]1CCCCCCCCC[C@H](OC(=O)CCC(=O)O)C(=O)/C=C/C(=O)O1` the MIC [13] was greater than 32 µg/mL, the MIC [1, 23] was 16 µg/mL (≈ 41.8 µM) and the MIC [2, 14] was 4 µg/mL (≈ 10.5 µM). For the same compound, the MIC [3, 15] was greater than 32 µg/mL, the MIC [4, 16] was 16 µg/mL (≈ 41.8 µM) and the MIC [5] was greater than 32 µg/mL. The MIC [6, 17] was 2 µg/mL (≈ 5.23 µM), the MIC [7, 18] was 2 µg/mL (≈ 5.23 µM) and the MIC [8, 19] was 4 µg/mL (≈ 10.5 µM). The MIC [9, 19] was greater than 32 µg/mL, the MIC [10, 20] was 2 µg/mL (≈ 5.23 µM) and the MIC [11, 21] was 16 µg/mL (≈ 41.8 µM). For the same compound, the MIC [12, 22] was 8 µg/mL (≈ 20.9 µM).
